# Data: ChEMBL document CHEMBL1156677, “Oxoisoaporphine alkaloid derivatives: synthesis, DNA binding affinity and cytotoxicity” (Eur J Med Chem, 2008)
# Columns and labels:
# Type in all cases: functional, cell-based
# [1] = system: NCI-H460; assay: Cytotoxicity against human NCI-H460 cells after 48 hrs by MTT assay; conditions: NCI-H460, 48 h
# Procedure, shortened: (§1)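 Cells in exponential growth were trypsinised, centrifuged at 180 × g for 3 min, resuspended at 5 × 10^4 cells/ml and seeded. After 48 h drug exposure, MTT (1 mg/mL) added for 4 h. Formazan dissolved in DMSO, OD read at 570 nm. Each dose run in triplicate. IC50 derived from mean OD and reported as the mean of three independent assays.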
# [2] = system: MCF7; assay: Cytotoxicity against human MCF7 cells after 48 hrs by MTT assay; conditions: MCF7, 48 h; procedure, shortened: as §1
# [3] = system: HepG2; assay: Cytotoxicity against human HepG2 cells after 48 hrs by MTT assay; conditions: HepG2, 48 h; procedure, shortened: as §1
compound,measurement,setting,value
O=C(CCNCCO)Nc1ccc2c(c1)C(=O)c1cccc3ccnc-2c13,IC50,[1],2.36 µM
same,IC50,[2],4.3 µM
same,IC50,[3],3.88 µM
O=C1c2ccccc2-c2nccc3cccc1c23,IC50,[2],> 100 µM
same,IC50,[3],> 100 µM
CN(C)CCCC(=O)Nc1ccc2c(c1)C(=O)c1cccc3ccnc-2c13,IC50,[1],19.3 µM
same,IC50,[2],11.5 µM
same,IC50,[3],29.8 µM
O=C(CCN1CCCCC1)Nc1ccc2c(c1)C(=O)c1cccc3ccnc-2c13,IC50,[1],4.23 µM
same,IC50,[2],5.07 µM
same,IC50,[3],6.36 µM
Nc1ccc2c(c1)C(=O)c1cccc3ccnc-2c13,IC50,[1],35.5 µM
same,IC50,[2],20.4 µM
same,IC50,[3],19.7 µM
O=C(CCN1CCCC1)Nc1ccc2c(c1)C(=O)c1cccc3ccnc-2c13,IC50,[1],16.7 µM
same,IC50,[2],7.96 µM
same,IC50,[3],8.18 µM
CCN(CC)CCC(=O)Nc1ccc2c(c1)C(=O)c1cccc3ccnc-2c13,IC50,[1],4.99 µM
same,IC50,[2],12.7 µM
same,IC50,[3],12.1 µM
CN(C)CCC(=O)Nc1ccc2c(c1)C(=O)c1cccc3ccnc-2c13,IC50,[1],6.71 µM
same,IC50,[2],9.11 µM
same,IC50,[3],7.74 µM
O=C(CN1CCCC1)Nc1ccc2c(c1)C(=O)c1cccc3ccnc-2c13,IC50,[1],2.09 µM
same,IC50,[2],11.8 µM
same,IC50,[3],8.14 µM
CN(C)CCNCCC(=O)Nc1ccc2c(c1)C(=O)c1cccc3ccnc-2c13,IC50,[1],30.3 µM
same,IC50,[2],28.1 µM
same,IC50,[3],21 µM
CN(C)CC(=O)Nc1ccc2c(c1)C(=O)c1cccc3ccnc-2c13,IC50,[1],9.22 µM
same,IC50,[2],17.5 µM
same,IC50,[3],9.69 µM
O=C(CCCN1CCCC1)Nc1ccc2c(c1)C(=O)c1cccc3ccnc-2c13,IC50,[1],9.08 µM
same,IC50,[2],27.4 µM
same,IC50,[3],12.9 µM
